Test results taken from ChEMBL document CHEMBL2311274, “Triazole-based inhibitors of geranylgeranyltransferase II” (Bioorg Med Chem Lett, 2013).

What was measured:
RPMI-8226 = assay: Cytotoxicity against human multiple myeloma RPMI8226 measured after 24 to 48 hrs by MTT assay; type: functional, cell-based
[1] = Inhibition of recombinant GGTase 2 (unknown origin) by scintillation counting in presence of [3H]GGPP; set-up: species or system Homo sapiens
Outline: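 Recombinant GGTase II reaction containing radiolabeled GGPP as prenyl donor, a Rab protein as acceptor substrate, and REP. IC50 obtained from inhibition of transfer.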

Structure (SMILES)	IC50 [1]	IC50 (RPMI-8226)
CC(C)=CCC/C(C)=C/CC/C(C)=C/CCC(C)=CCn1cc(CC(P(=O)(O)O)P(=O)(O)O)nn1 (mixture of isomers)	100 µM	1000 µM
O=P(O)(O)C(Cc1cn(Cc2ccc3ccccc3c2)nn1)P(=O)(O)O	> 2000 µM	> 1000 µM
O=P(O)(O)C(O)(Cc1cccnc1)P(=O)(O)O [RISEDRONIC ACID]	> 1000 µM	

Continued, in another order:

IC50 [1]	Structure (SMILES)	IC50 (RPMI-8226)
2000 µM	O=P(O)(O)C(Cc1cn(Cc2ccccc2)nn1)P(=O)(O)O	> 1000 µM
650 µM	CC(C)=CCC/C(C)=C/CCC(C)=CCn1cc(CC(P(=O)(O)O)P(=O)(O)O)nn1 (mixture of isomers)	900 µM
> 2000 µM	CC(C)=CCCC(C)=CCn1cc(CC(P(=O)(O)O)P(=O)(O)O)nn1 (mixture of isomers)	> 1000 µM
